NR2E3 ag-1 – human photoreceptor-specific nuclear receptor agonism. Q9Y5X4. CHO-S Gal4-NCOR/VP16-NR2E3 two-hybrid, luciferase. inhibition of corepressor binding, % at 3.98 µM. 0.35% of 360,000 active. AID 602229;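 active means inhibition above the mean of all tested compounds plus 3 SD, cut at about 70% in these data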;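 further: higher means lower luciferase signal from less NR2E3 corepressor binding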
Rev-erbA mod – Rev-erb alpha (human) modulation | P20393 | Rev-erbα–FITC-DNA binding, fluorescence polarization, 90 min | activity, % at 10 µM | 0.79% of 370,000 active | AID 1259318;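 active means activity above about 14%, limit read from the data; passing the limit was not always enough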
NR2E3 ag-2 – activates human photoreceptor nuclear receptor NR2E3 | GST-NR2E3/biotin-RetCOR TR-FRET, 1536-well | inhibition of corepressor binding, % at 4.78 µM | 0.12% of 320,000 active;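 active means percent inhibition above the cutoff of mean plus 3 SD of all tested compounds, set per screening campaign, cut at about 20% in these data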
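Format: 1536-well format; test system: GST-NR2E3 and biotin-RetCOR proteins; read-out basis: percent inhibition of TR-FRET ratio; timing: 5 h incubation at 4 °C; detection: time-resolved FRET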
GalR3 antagonist – blocks the human galanin receptor 3; HEK293 GalR3-CNG cAMP membrane potential fluorescence; galR3 body fused to GalR1 C-terminus; inhibition, % at 3 µM; 0.44% of 360,000 active; AID 651719;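 active means inhibition above the screen-wide average plus 3 SD, cut at about 13% in these data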;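 further: forskolin and galanin both at EC90 stimulate the cells; cAMP rise reported by CNG channel membrane potential dye signal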
Target sequence (O60755 1-299 limits assumed): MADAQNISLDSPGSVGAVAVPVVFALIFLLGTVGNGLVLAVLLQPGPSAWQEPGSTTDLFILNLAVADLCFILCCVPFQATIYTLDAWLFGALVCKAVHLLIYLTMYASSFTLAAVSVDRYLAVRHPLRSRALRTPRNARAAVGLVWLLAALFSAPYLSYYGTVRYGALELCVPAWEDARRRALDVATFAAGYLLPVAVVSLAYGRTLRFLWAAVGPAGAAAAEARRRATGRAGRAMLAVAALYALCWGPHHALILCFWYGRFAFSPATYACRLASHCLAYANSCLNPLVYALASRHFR
PG9 binder – small molecules binding HIV-1 gp120 antibody PG9; TR-FRET gp120-PG9 antibody binding; inhibition, % at 6.7 µM; 0.43% of 360,000 active; in the data active means inhibition above about 8.5%
GalR3 conf – GalR3 (human) antagonism, confirmation; shares compounds with GalR3 antagonist; HEK293 GalR3 CNG cAMP biosensor, membrane potential fluorescence; galR3 fused to GalR1 carboxy tail; challenged with forskolin and galanin at EC90; inhibition, % at 3 µM; 59% of 1,600 active; AID 652245;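 active means inhibition above the primary screen's cutoff, the mean inhibition of all screened compounds plus 3 SD, cut at about 13% in these data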
HEK-CNG parental – parental cell agonism counter-screen for GalR3 antagonists | HEK293-CNG parental cells, cAMP membrane potential fluorescence; normalised: DMSO wells 0%, forskolin wells 100% | activation, % at 3 µM | 10% of 1,600 active | shares compounds with GalR3 antagonist; in the data active means activation above about 1.3%
Each line names hits and unclear results; the compound was inactive in the other large screens (follow-up assays come after a bar, where shown). This is a sample that favours compounds with a hit; in the whole collection about 1.8% have one here.

Cn1nc(N)c2c(-c3ccccc3)c(C#N)c(N)nc21	none
CCN1C(=O)[C@@H]2[C@@H](c3ccc(-c4ccc(Cl)c(Cl)c4)c(OC)c3)N3CCCC[C@@]3(C(=O)OC)[C@@H]2C1=O	GalR3 antagonist 13.1 | GalR3 conf inactive | HEK-CNG parental 1.9
Cc1ccc(C2/C(=C(/O)c3cnn(-c4ccccc4)c3C)C(=O)C(=O)N2CCN2CCOCC2)o1 (stereo unspecified)	none
CN(C)S(=O)(=O)N1CCN(CC(O)COc2ccc3cc(Br)ccc3c2)CC1 (stereo unspecified)	none
O=S(=O)(/C(=C/c1ccc(C(F)(F)F)cc1)c1nc2ccccc2[nH]1)c1ccccc1	none
Cc1ccccc1NC(=O)CNc1ccc(Cl)c(C(F)(F)F)c1	GalR3 antagonist 14 | GalR3 conf inactive | HEK-CNG parental inactive
Nc1ncnc2c1ncn2[C@@H]1O[C@H](C(=O)NS(=O)(=O)c2cccs2)[C@@H](O)[C@H]1O	none (no result: NR2E3 ag-2)
C[C@H]1[C@@H](O)CC[C@@]23CCCN2C(=O)CCC[C@@H]13	none (no result: NR2E3 ag-1, NR2E3 ag-2, GalR3 antagonist, PG9 binder)
CCN(CC)S(=O)(=O)c1ccc(C(=O)NCCCn2ccnc2)cc1	none
Cc1ccc(NC(=O)C2CCCN2S(=O)(=O)c2cccnc2)c(C)c1 (stereo unspecified)	none (no result: NR2E3 ag-1, NR2E3 ag-2, GalR3 antagonist, PG9 binder)
CC1(C)CC(=O)/C(=C(\O)CCCN2C(=O)c3ccccc3C2=O)C(=NCC(=O)O)C1	GalR3 antagonist 14.7 | GalR3 conf inactive | HEK-CNG parental inactive
O=C(CSc1nccc(=O)[nH]1)Nc1cccc(S(=O)(=O)N2CCOCC2)c1	GalR3 antagonist 30.6 | GalR3 conf inactive | HEK-CNG parental inactive
Cc1cc(=O)oc2cc(OC(C)C(=O)Nc3ccc(C(N)=O)cc3)ccc12 (stereo unspecified)	none
CC(C)NCC(O)c1cc(O)cc(O)c1 (stereo unspecified)	GalR3 antagonist 78.3 | GalR3 conf 21.8 | HEK-CNG parental 6.4
Nc1nnc(SCC(=O)NCCOc2ccccc2)s1	GalR3 antagonist 18 | GalR3 conf inactive | HEK-CNG parental inactive
COC(=O)C1=C(C)NC2=C(C(=O)CCC2)C1c1cn(Cc2ccc(Cl)cc2Cl)nc1-c1ccccc1 (stereo unspecified)	GalR3 antagonist 37 | GalR3 conf 50 | HEK-CNG parental inactive
COC(=O)C1CN(C2CCCC2)CCS(=O)(=O)N1Cc1ccc(C(F)(F)F)cc1 (stereo unspecified)	none (no result: NR2E3 ag-1, NR2E3 ag-2, GalR3 antagonist, PG9 binder)
COc1ccc(C2C(C(=O)N3CCN(c4ccccc4Cl)CC3)CC(=O)N2c2ccc(OC)cc2)cc1 (stereo unspecified)	none (no result: NR2E3 ag-1, NR2E3 ag-2, GalR3 antagonist, PG9 binder)
CCNC(=O)N(C)[C@H]1C[C@H]2c3[nH]c4cccc(-c5cccc(F)c5)c4c3CCN2C(=O)[C@H]1[C@H](C)O	none (no result: NR2E3 ag-1, NR2E3 ag-2, GalR3 antagonist, PG9 binder)
CCN(CC)S(=O)(=O)c1cc(NC(=O)CNc2cccc(S(=O)(=O)N3CCOCC3)c2)ccc1C	GalR3 antagonist 93 | GalR3 conf 116 | HEK-CNG parental inactive
Cc1cccc(-n2c(SCC(=O)N3CC(=O)Nc4ccccc43)nc3ccccc3c2=O)c1	GalR3 antagonist 14.7 | GalR3 conf inactive | HEK-CNG parental inactive
COc1ccc2c(Cl)c(C(=O)NN)sc2c1	none
CCOC(=O)C1=NOC(C(=O)NCCO)(C(=O)C2CC2)C1 (stereo unspecified)	none (no result: NR2E3 ag-1, NR2E3 ag-2, GalR3 antagonist, PG9 binder)
CCN(CC)S(=O)(=O)c1ccc(C(=O)NCCN(C)C)cc1	GalR3 antagonist 20 | GalR3 conf inactive | HEK-CNG parental inactive
CCOC(=O)Nc1cccc(NC(=O)c2ccccc2F)c1	GalR3 antagonist 19.1 | GalR3 conf inactive | HEK-CNG parental inactive
COC(=O)[C@]12C[C@H](CC(=O)N3CCC(c4ccccc4)CC3)C(=O)N(Cc3cccc4ccccc34)C1=C[C@H](C1CCCC1)O[C@@H]2C	none (no result: NR2E3 ag-1, NR2E3 ag-2, GalR3 antagonist, PG9 binder)
O=C1OCc2ccc(NC(=O)c3sccc3Cl)cc21	GalR3 antagonist 15 | GalR3 conf inactive | HEK-CNG parental inactive
